pEC50, pIC50, pKi: −log10 of the molar value. Values after ≈ are worked out from the molar mass of the structure shown. Active and inactive are the calls of the source. The calls are words filed in the database; no cut-off is given here.
Tests used:
Cytochrome P450 3A4 [1] = target: T1, Cytochrome P450 3A4 (Homo sapiens, UniProt P08684); test: Inhibition of recombinant CYP3A4 expressed in insect microsomes after 20 mins in presence of BFC substrate; format: ADME, Microsome
[2] = Aqueous solubility of compound; format: physicochemical; settings: buffer
Summary of the method: (§1)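 Aqueous solubility measured over pH 1.0-6.8.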

Cytochrome P450 3A4 [3] = target: T1, Cytochrome P450 3A4; test: Inhibition of recombinant CYP3A4 expressed in insect microsomes after 45 mins in presence of BZR substrate; format: ADME, Microsome
[4] = target: T2, Calcitonin gene-related peptide type 1 receptor (Homo sapiens, UniProt O60894+Q16602); test: Displacement of [I125]CGRP from human CGRP receptor in SK-N-MC cells; format: cell-based
T2 sequence (Q16602 whole entry, one chain of several): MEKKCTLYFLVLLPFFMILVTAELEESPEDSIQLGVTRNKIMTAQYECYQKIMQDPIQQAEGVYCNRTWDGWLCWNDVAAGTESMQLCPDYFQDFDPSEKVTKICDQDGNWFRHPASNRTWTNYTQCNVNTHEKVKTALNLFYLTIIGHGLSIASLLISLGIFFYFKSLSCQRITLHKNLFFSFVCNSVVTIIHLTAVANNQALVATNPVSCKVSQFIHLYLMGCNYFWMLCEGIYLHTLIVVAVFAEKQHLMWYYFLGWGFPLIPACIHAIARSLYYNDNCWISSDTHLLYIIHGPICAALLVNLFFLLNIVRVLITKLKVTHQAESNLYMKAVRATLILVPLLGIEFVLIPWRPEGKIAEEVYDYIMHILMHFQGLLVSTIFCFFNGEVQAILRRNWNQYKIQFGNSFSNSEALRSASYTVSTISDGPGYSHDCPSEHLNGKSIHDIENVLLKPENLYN

[5] = Aqueous solubility of compound at pH 5; format: physicochemical
[6] = Tmax in New Zealand white rabbit at 0.1 mg/kg, intranasally; format: ADME, organism-based, Oryctolagus cuniculus; set-up: dose 0.1 mg/kg; settings: in vivo, inhaled or intranasal
Summary of the method: (§2)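 Rabbits dosed intranasally by spraying a solution into the nasal cavity. Plasma concentrations followed for up to 24 h. Bioavailability was calculated against an iv leg given at 0.5 mg/kg.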

[7] = Bioavailability in sc dosed Sprague-Dawley rat in presence of PG:D5W vehicle; format: ADME, organism-based; settings: in vivo
Summary of the method: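 Rats dosed subcutaneously in PG:D5W vehicle to determine bioavailability.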

Oryctolagus cuniculus [8] = test: Total AUC in New Zealand white rabbit at 0.1 mg/kg, intranasally; format: ADME, organism-based; set-up: route nasal, time AUCmax, dose 0.1 mg/kg; settings: in vivo, inhaled_or_intranasal; summary of the method: as §2
[9] = Tmax in New Zealand white rabbit at 0.3 mg/kg, intranasally; format: ADME, organism-based, Oryctolagus cuniculus; set-up: dose 0.3 mg/kg; settings: in vivo, inhaled or intranasal; summary of the method: as §2
[10] = Bioavailability in sc dosed Sprague-Dawley rat in presence of PBS vehicle; format: ADME, organism-based; settings: in vivo
[11] = Clearance in New Zealand white rabbit at 0.5 mg/kg, iv; format: ADME, organism-based, Oryctolagus cuniculus; set-up: dose 0.5 mg/kg, route intravenous; settings: in vivo
Summary of the method: (§3)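 Rabbits given an iv dose of 0.5 mg/kg as the reference leg for intranasal dosing. Clearance, Vss and terminal half-life were derived from the plasma concentration-time profile.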

[12] = Oral bioavailability in cynomolgus monkey; format: ADME, organism-based, Macaca fascicularis; settings: in vivo
[13] = Ex vivo inhibition of human alpha CGRP-induced artery dilation in human intracranial artery preincubated for 30 mins; format: functional
Summary of the method: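 Wire-mounted human intracranial artery rings were preincubated 30 min with a single antagonist concentration (0.1-30 nM). They were then contracted with 10 mM K+ and given increasing hαCGRP to full relaxation. The CGRP curve shift was analysed by Schild analysis.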

[14] = Half life in New Zealand white rabbit at 0.5 mg/kg, iv; format: ADME, organism-based, Oryctolagus cuniculus; set-up: dose 0.5 mg/kg, route intravenous; settings: in vivo; summary of the method: as §3
[15] = Cmax in New Zealand white rabbit at 1.0 mg/kg, intranasally; settings: in vivo, inhaled or intranasal
[16] = Displacement of [I125]AMY from amylin 1 receptor expressed in CHO cells; format: cell-based
[17] = target: T2, Calcitonin gene-related peptide type 1 receptor; test: Antagonist activity at human CGRP receptor in SK-N-MC cells assessed as inhibition of CGRP-stimulated cAMP production
[18] = Bioavailability in New Zealand white rabbit at 0.3 mg/kg, intranasally; format: ADME, organism-based, Oryctolagus cuniculus; settings: in vivo, inhaled or intranasal; summary of the method: as §2
Callithrix jacchus [19] = test: Inhibition of human alpha CGRP-induced increase in facial blood flow in marmoset at 0.01 mg/kg, sc after 60 and 105 mins by laser Doppler flowmetry; format: functional, organism-based; set-up: dose 0.01 mg/kg
Summary of the method: (§4)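 Anesthetised marmosets received hRCGRP 10 µg/kg IV at 45 min intervals (-30, 15, 60 and 105 min); antagonist given SC at 0 min (dose range 0.003-0.03 mg/kg), vehicle-treated group run in parallel. Facial blood flow increase after each CGRP challenge read by laser Doppler flowmetry; plasma drug levels sampled at the 15 min test time.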

[20] = Displacement of [I125]AM from adrenomedullin 1 receptor expressed in CHO cells; format: cell-based
[21] = Ex vivo reversal of human alpha CGRP-induced artery dilation in human intracranial artery; format: functional
Summary of the method: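 Human intracranial artery rings were wire-mounted on a force transducer and contracted with 10 mM KCl. They were then fully dilated with 1 nM hαCGRP. Antagonist was added cumulatively in half-log increments to reverse the dilation.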

[22] = Oral bioavailability in Sprague-Dawley rat; format: ADME, organism-based; settings: in vivo
[23] = Bioavailability in intratracheally dosed Sprague-Dawley rat; format: ADME, organism-based; settings: in vivo, inhaled or intranasal
[24] = Tmax in New Zealand white rabbit at 0.5 mg/kg, iv; format: ADME, organism-based, Oryctolagus cuniculus; set-up: dose 0.5 mg/kg, route intravenous; settings: in vivo; summary of the method: as §3
[25] = Volume of distribution at steady state in New Zealand white rabbit at 0.5 mg/kg, iv; format: ADME, organism-based, Oryctolagus cuniculus; set-up: dose 0.5 mg/kg, route intravenous; settings: in vivo, read-out: Vdss; summary of the method: as §3
Oryctolagus cuniculus [26] = test: Total AUC in New Zealand white rabbit at 0.5 mg/kg, iv; format: ADME, organism-based; set-up: dose 0.5 mg/kg, route intravenous, time AUCmax; settings: in vivo; summary of the method: as §3
[27] = Intrinsic permeability across human Caco-2 cells; format: ADME, cell-based; settings: read-out: IP
[28] = Ex vivo effect on basal artery tension in human coronary artery assessed as contractility; format: functional, tissue-based
Summary of the method: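 Contractility was measured in wire-mounted ex vivo human artery rings at up to 10 µM compound. Serotonin (10 µM) was added at the end of each session to give maximal contraction.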

Callithrix jacchus [29] = test: Inhibition of human alpha CGRP-induced increase in facial blood flow in marmoset at 0.01 mg/kg, sc after 15 mins by laser Doppler flowmetry; format: functional, organism-based; set-up: dose 0.01 mg/kg
Summary of the method: (§5)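 Anesthetized marmosets received iv hαCGRP (10 µg/kg) at -30, 15, 60 and 105 min. Antagonist was given sc at 0 min. Facial blood flow changes were measured by laser Doppler flowmetry and compared with vehicle-treated animals.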

Callithrix jacchus [30] = test: Inhibition of human alpha CGRP-induced increase in facial blood flow in marmoset at 0.03 mg/kg, sc after 15, 60 and 105 mins by laser Doppler flowmetry; format: functional, organism-based; set-up: dose 0.03 mg/kg; summary of the method: as §4
Cytochrome P450 2C19 = Cytochrome P450 2C19 (Homo sapiens, UniProt P33261); test: Inhibition of human recombinant CYP2C19 expressed in insect microsomes
Cytochrome P450 2C19, sequence (P33261 whole entry): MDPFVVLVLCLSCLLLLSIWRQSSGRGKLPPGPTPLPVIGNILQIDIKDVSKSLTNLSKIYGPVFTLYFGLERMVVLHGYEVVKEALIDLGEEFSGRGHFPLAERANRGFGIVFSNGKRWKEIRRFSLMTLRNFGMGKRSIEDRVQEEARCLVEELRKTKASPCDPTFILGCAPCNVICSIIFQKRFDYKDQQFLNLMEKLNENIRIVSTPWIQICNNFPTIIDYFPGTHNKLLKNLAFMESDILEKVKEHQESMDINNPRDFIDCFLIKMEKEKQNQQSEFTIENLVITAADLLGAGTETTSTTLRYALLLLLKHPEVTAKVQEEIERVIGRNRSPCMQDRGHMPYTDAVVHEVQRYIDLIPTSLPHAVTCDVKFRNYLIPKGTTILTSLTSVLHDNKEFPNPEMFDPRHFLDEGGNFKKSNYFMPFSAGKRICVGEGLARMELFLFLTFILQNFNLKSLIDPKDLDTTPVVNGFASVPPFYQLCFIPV

Oryctolagus cuniculus [31] = test: Cmax in New Zealand white rabbit at 0.5 mg/kg, iv; format: ADME, organism-based; set-up: dose 0.5 mg/kg, route intravenous; settings: in vivo; summary of the method: as §3
Cytochrome P450 2C9 = Cytochrome P450 2C9 (Homo sapiens, UniProt P11712); test: Inhibition of human recombinant CYP2C9 expressed in insect microsomes
Cytochrome P450 2C9, sequence (P11712 whole entry): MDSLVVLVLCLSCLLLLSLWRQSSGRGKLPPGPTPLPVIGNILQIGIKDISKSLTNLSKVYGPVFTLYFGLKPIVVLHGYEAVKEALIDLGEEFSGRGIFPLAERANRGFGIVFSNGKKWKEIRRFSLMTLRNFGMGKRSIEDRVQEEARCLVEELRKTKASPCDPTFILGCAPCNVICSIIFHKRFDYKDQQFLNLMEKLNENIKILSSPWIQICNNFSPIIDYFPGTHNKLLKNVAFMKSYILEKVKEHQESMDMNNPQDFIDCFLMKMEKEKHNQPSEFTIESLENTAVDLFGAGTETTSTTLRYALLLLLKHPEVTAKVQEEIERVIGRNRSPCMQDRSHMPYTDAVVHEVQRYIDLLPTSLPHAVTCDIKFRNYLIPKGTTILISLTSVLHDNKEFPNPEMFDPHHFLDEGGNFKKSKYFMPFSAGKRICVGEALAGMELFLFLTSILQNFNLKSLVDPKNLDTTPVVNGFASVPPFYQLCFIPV

[32] = Displacement of [I125]CGRP from marmoset CGRP receptor; set-up: species or system Callithrix jacchus
[33] = Drug level in New Zealand white rabbit after 24 hrs; format: ADME, organism-based, Oryctolagus cuniculus; settings: in vivo, read-out: Drug uptake
Summary of the method: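 Plasma level of drug in rabbits measured 24 h after intranasal dosing of a sprayed solution.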

Calcitonin receptor = target: T3, Calcitonin receptor (Homo sapiens, UniProt P30988); test: Displacement of [125I]calcitonin from calcitonin receptor in human T47D cells; format: cell-based
T3 sequence (P30988 whole entry): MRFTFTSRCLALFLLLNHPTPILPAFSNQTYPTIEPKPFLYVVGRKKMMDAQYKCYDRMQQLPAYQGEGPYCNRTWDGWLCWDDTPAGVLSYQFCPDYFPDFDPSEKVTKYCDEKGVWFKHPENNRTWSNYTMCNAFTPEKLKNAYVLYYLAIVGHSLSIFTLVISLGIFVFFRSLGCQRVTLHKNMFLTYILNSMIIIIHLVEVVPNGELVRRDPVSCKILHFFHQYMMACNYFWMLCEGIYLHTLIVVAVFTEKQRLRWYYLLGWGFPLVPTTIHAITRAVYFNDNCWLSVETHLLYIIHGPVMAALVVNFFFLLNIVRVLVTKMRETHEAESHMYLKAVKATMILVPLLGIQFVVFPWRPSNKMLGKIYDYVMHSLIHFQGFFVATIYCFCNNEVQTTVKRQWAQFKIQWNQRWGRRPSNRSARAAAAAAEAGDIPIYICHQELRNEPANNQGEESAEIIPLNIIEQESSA

Oryctolagus cuniculus [34] = test: Bioavailability in New Zealand white rabbit at 0.1 mg/kg, intranasally; format: ADME, organism-based; settings: in vivo, inhaled_or_intranasal, 1.0 mg/kg, in the assay text read “1.0 mg/kg” for “0.1 mg/kg”; summary of the method: as §2
[35] = target: Calcitonin gene-related peptide type 1 receptor (Rattus norvegicus, UniProt Q63118+Q9JJ74); test: Displacement of [I125]CGRP from rat CGRP receptor
Calcitonin gene-related peptide type 1 receptor (Rattus norvegicus, UniProt Q63118+Q9JJ74), sequence (Q63118 whole entry, one chain of several): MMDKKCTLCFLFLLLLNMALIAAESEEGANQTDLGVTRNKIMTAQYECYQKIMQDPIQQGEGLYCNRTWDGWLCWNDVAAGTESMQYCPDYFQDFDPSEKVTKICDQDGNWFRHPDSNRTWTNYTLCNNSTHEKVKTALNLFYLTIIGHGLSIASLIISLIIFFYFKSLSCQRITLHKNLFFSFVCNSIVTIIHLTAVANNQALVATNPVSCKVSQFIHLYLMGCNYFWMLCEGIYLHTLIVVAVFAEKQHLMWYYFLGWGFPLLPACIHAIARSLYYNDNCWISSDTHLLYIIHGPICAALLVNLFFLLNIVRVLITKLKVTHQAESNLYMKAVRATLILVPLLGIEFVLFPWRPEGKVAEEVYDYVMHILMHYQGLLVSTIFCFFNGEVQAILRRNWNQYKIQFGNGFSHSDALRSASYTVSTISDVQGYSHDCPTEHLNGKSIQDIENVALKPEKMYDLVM

[36] = Displacement of [I125]AMY from amylin 3 receptor expressed in CHO cells; format: cell-based
[37] = Cmax in New Zealand white rabbit at 0.3 mg/kg, intranasally; format: ADME, organism-based, Oryctolagus cuniculus; set-up: route nasal, dose 0.3 mg/kg; settings: in vivo, inhaled or intranasal; summary of the method: as §2
[38] = Aqueous solubility of compound at pH 1 to 6.8; format: physicochemical; summary of the method: as §1
Callithrix jacchus [39] = test: Inhibition of human alpha CGRP-induced increase in facial blood flow in marmoset at 0.003 mg/kg, sc by laser Doppler flowmetry; format: functional, organism-based; set-up: dose 0.003 mg/kg; summary of the method: as §5
[40] = Total AUC in New Zealand white rabbit at 0.3 mg/kg, intranasally; format: ADME, organism-based, Oryctolagus cuniculus; set-up: time AUCmax, route nasal, dose 0.3 mg/kg; settings: in vivo, inhaled or intranasal; summary of the method: as §2
[41] = Bioavailability in sc dosed cynomolgus monkey; format: ADME, organism-based, Macaca fascicularis; settings: in vivo
Summary of the method: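 Cynomolgus monkeys dosed subcutaneously in PG:D5W vehicle to determine bioavailability.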

[42] = Fraction unbound in human serum at 10 uM; format: ADME, cell-free
Summary of the method: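 Serum protein binding measured in vitro with compound at 10 µM.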

[43] = Displacement of [I125]AM from adrenomedullin 2 receptor expressed in CHO cells; format: cell-based

T1 sequence (P08684 whole entry): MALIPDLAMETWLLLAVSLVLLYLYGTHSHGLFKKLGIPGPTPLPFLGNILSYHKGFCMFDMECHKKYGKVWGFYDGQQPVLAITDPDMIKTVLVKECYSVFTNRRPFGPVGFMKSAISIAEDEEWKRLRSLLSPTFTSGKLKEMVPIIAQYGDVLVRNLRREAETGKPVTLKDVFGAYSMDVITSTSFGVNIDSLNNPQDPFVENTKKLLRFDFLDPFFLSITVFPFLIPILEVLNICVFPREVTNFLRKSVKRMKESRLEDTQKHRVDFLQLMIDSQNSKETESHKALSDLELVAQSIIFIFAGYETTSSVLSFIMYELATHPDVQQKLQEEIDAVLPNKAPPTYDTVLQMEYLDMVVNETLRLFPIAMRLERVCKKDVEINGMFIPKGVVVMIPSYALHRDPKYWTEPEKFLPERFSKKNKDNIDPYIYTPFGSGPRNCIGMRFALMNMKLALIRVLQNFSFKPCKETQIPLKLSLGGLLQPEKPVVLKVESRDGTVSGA

## O=C(N[C@H](Cc1ccc2[nH]ncc2c1)C(=O)N1CCC(N2CCCCC2)CC1)N1CCC(N2Cc3ccccc3NC2=O)CC1
Cytochrome P450 3A4 [1]
  pIC50: < 4.40
[2]
  Activity: Not Active
Cytochrome P450 3A4 [3]
  pIC50: 5.40

## O=C(N[C@H](Cc1csc2ccccc12)C(=O)N1CCC(N2CCCCC2)CC1)N1CCC(N2Cc3ccccc3NC2=O)CC1
Cytochrome P450 3A4 [1]
  pIC50: 6.06
[4]
  pKi: 9.26
[2]
  Activity: Not Active
Cytochrome P450 3A4 [3]
  pIC50: 7.08

## Cc1cc(C[C@@H](NC(=O)N2CCC(N3Cc4ccccc4NC3=O)CC2)C(=O)N2CCC(N3CCCCC3)CC2)cc2cn[nH]c12
[4]
  pKi: 11.00
[5]
  solubility: 15 mg/mL (≈ 23.9 mM)

## Cc1cc(C[C@@H](NC(=O)N2CCC(N3Cc4cccc(F)c4NC3=O)CC2)C(=O)N2CCC(N3CCCCC3)CC2)cc2cn[nH]c12
[6]
  Tmax: 10.2 min
[7]
  bioavailability: 81%
Oryctolagus cuniculus [8]
  AUC: 1.3 µM·h
[9]
  Tmax: 10.2 min
[10]
  bioavailability: 43%
[11]
  clearance: 13 mL/min/kg
[12]
  bioavailability: ≤ 0.3%
[13]
  Kb: 0.028 nM
[4]
  pKi: 10.89
[14]
  half-life: 660 min
[15]
  Cmax: 1200 nM
[16]
  pKi: < 6.30
[17]
  pEC50: 10.46
[18]
  bioavailability: 55.2%
Callithrix jacchus [19]
  Activity: Active
[20]
  pKi: < 5.30
[21]
  pEC50: 10.22
[22]
  bioavailability: ≤ 0.3%
[23]
  bioavailability: 73%
[24]
  Tmax: 1.98 min
[25]
  Vd: 2.7 L/kg
Oryctolagus cuniculus [26]
  AUC: 1.1 µM·h
[27]
  Papp: < 1.5 ×10⁻⁶ cm/s
[28]
  pEC50: 6.51
Callithrix jacchus [29]
  Activity: inactive
Callithrix jacchus [30]
  Activity: Active
Cytochrome P450 2C19
  pIC50: < 4.40
Oryctolagus cuniculus [31]
  Cmax: 8200 nM
Cytochrome P450 2C9
  pIC50: < 4.40
[32]
  pKi: 10.11
[33]
  concentration at 24 h: > 10 nM
Calcitonin receptor
  pKi: < 5.30
Oryctolagus cuniculus [34]
  F: 59%
[35]
  pKi: < 6.00
[36]
  pKi: < 5.30
[37]
  Cmax: 360 nM
[38]
  solubility: > 500 mg/mL
Callithrix jacchus [39]
  Activity: inactive
[40]
  AUC: 0.36 µM·h
[41]
  bioavailability: 76%
[42]
  fraction unbound at 10 µM: 0.35
[43]
  pKi: < 5.30
